Source: ChEMBL document CHEMBL1122677, “Ring-substituted 1,2-dialkylated 1,2-bis(hydroxyphenyl)ethanes. 3. Synthesis, estrogen receptor binding affinity, and evaluation of antiestrogenic and mammary tumor inhibiting activity of 2,2'-disubstituted butestrols and 6,6'-disubstituted metabutestrols” (1984)

Legend:
[1] = target: T1, Estrogen receptor (Mus musculus) (UniProt O08537+P19785); assay: Percent inhibition of uterotrophic effect in mice at 50 ug; assay type: functional
Method in brief: (§1)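 Antiestrogenic read-out: inhibition of estrone-stimulated uterine growth in immature female NMRI mice, 20 days old, in groups of 10. Test compound in 0.1 mL olive oil was given sc daily for 3 days. Uteri were taken 24 h after the last dose, fixed in Bouin's solution, washed, dried and weighed.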

[2] = organism: Rattus norvegicus; assay: Percent unchanged tumors in DMBA-induced hormone dependent mammary carcinoma in rats at 5 mg dose; assay type: functional
Method in brief: (§2)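 DMBA-induced, hormone-dependent mammary adenocarcinoma in SD rats. Dose is per kg body weight and day, given once daily Monday–Thursday and doubled on Friday. Initial tumors were counted at the start and new tumors during the test. Tumors were scored as complete remission (not palpable), partial remission (≥50% size reduction), no change or progression. Tumor area and body weight change were recorded.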

[3] = target: T1, Estrogen receptor (Mus musculus); assay: Uterotrophic effect in mice at 10 ug (alpha=0.01); assay type: functional, tissue-based; conditions: Uterus
Method in brief: (§3)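 Immature female NMRI mice, 20 days old (14.5 ± 1.2 g), in groups of 10, injected sc daily for 3 days with test compound in 0.1 mL olive oil. Uteri were removed 24 h after the last injection, Bouin-fixed, washed, dried and weighed. Groups were compared by Wilcoxon–Mann–Whitney U test.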

[4] = organism: Rattus norvegicus; assay: Percent progressive tumors in DMBA-induced hormone dependent mammary carcinoma in rats at 5 mg dose; assay type: functional; method in brief: as §2
[5] = target: T1, Estrogen receptor (Mus musculus); assay: Uterotrophic effect in mice at 100 ug; assay type: functional, tissue-based; conditions: Uterus; method in brief: as §3
[6] = target: T1, Estrogen receptor (Mus musculus); assay: Uterotrophic effect in mice at 1000 ug; assay type: functional, tissue-based; conditions: Uterus; method in brief: as §3
[7] = organism: Rattus norvegicus; assay: Final tumor number of DMBA-induced hormone dependent mammary carcinoma in rats after 2 mg dose; assay type: functional; method in brief: as §2
[8] = organism: Rattus norvegicus; assay: Percent change in body weight in rats at 2 mg; assay type: functional; method in brief: as §2
[9] = organism: Rattus norvegicus; assay: Percent complete remission in DMBA-induced hormone dependent mammary carcinoma in rats at 5 mg dose; assay type: functional; method in brief: as §2
[10] = target: T1, Estrogen receptor (Mus musculus); assay: Antiuterotrophic effect in mice at 5 ug; assay type: functional; set-up: unit not given here; method in brief: as §1
[11] = organism: Rattus norvegicus; assay: Initial tumor number of DMBA-induced hormone dependent mammary carcinoma in rats prior to 2 mg dose; assay type: functional; method in brief: as §2
[12] = target: T1, Estrogen receptor (Mus musculus); assay: Percent inhibition of uterotrophic effect in mice at 5 ug; assay type: functional; method in brief: as §1
[13] = target: T1, Estrogen receptor (Mus musculus); assay: Antiuterotrophic effect in mice at 0 ug; assay type: functional; method in brief: as §1
[14] = target: T1, Estrogen receptor (Mus musculus); assay: Uterotrophic effect in mice at 1 ug (alpha=0.01); assay type: functional, tissue-based; conditions: Uterus; method in brief: as §3
[15] = target: T1, Estrogen receptor (Mus musculus); assay: Antiuterotrophic effect in mice at 50 ug; assay type: functional; set-up: unit not given here; method in brief: as §1
[16] = organism: Rattus norvegicus; assay: Percent unchanged tumors in DMBA-induced hormone dependent mammary carcinoma in rats at 2 mg dose; assay type: functional; method in brief: as §2
[17] = organism: Rattus norvegicus; assay: Percent partial remission in DMBA-induced hormone dependent mammary carcinoma in rats at 5 mg dose; assay type: functional; method in brief: as §2
[18] = organism: Rattus norvegicus; assay: Initial tumor number of DMBA-induced hormone dependent mammary carcinoma in rats prior to 5 mg dose; assay type: functional; method in brief: as §2
[19] = organism: Rattus norvegicus; assay: Percent change in total tumor area of DMBA-induced hormone dependent mammary carcinoma in rats at 5 mg dose (alpha <0.05)
[20] = target: T1, Estrogen receptor (Mus musculus); assay: (§4) Uterotrophic effect in mice at 0 ug; assay type: functional, tissue-based; conditions: Uterus; method in brief: as §3
[21] = organism: Rattus norvegicus; assay: Percent change in body weight in rats at 5 mg; assay type: functional; method in brief: as §2
[22] = organism: Rattus norvegicus; assay: Percent complete remission in DMBA-induced hormone dependent mammary carcinoma in rats at 2 mg dose; assay type: functional; method in brief: as §2
[23] = target: Estrogen receptor (Bos taurus) (UniProt Q9XSB5+P49884); assay: Displacement of [3H]-estradiol from calf uterine estrogen receptor; assay type: protein assay
Method in brief: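 Calf uterine cytosol incubated with [³H]estradiol and competitor at six concentrations, 4 °C for 16 h. Dextran-coated charcoal stopped incubation; supernatant radioactivity counted after centrifugation. Percent bound plotted vs log concentration; the molar concentrations of estradiol and test compound halving radioligand binding were read off and expressed as relative binding affinity.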

[24] = target: T1, Estrogen receptor (Mus musculus); assay: Antiuterotrophic effect in mice at 500 ug; assay type: functional; set-up: unit not given here; method in brief: as §1
[25] = organism: Rattus norvegicus; assay: Percent progressive tumors in DMBA-induced hormone dependent mammary carcinoma in rats at 2 mg dose; assay type: functional; method in brief: as §2
[26] = organism: Rattus norvegicus; assay: Percent change in total tumor area of DMBA-induced hormone dependent mammary carcinoma in rats at 2 mg dose (alpha <0.05); assay type: functional; method in brief: as §2
[27] = organism: Rattus norvegicus; assay: Final tumor number of DMBA-induced hormone dependent mammary carcinoma in rats after 5 mg dose; assay type: functional; method in brief: as §2
[28] = organism: Rattus norvegicus; assay: Percent partial remission in DMBA-induced hormone dependent mammary carcinoma in rats at 2 mg dose; assay type: functional; method in brief: as §2
[29] = target: T1, Estrogen receptor (Mus musculus); assay: Percent inhibition of uterotrophic effect in mice at 500 ug; assay type: functional; method in brief: as §1
[30] = target: T1, Estrogen receptor (Mus musculus); assay: as §4; assay type: functional, tissue-based; set-up: unit not given here; conditions: Uterus; method in brief: as §3
[31] = target: T1, Estrogen receptor (Mus musculus); assay: (§5) Uterotrophic effect in mice at 1 ug; assay type: functional, tissue-based; set-up: unit not given here; conditions: Uterus; method in brief: as §3
[32] = target: T1, Estrogen receptor (Mus musculus); assay: (§6) Uterotrophic effect in mice at 10 ug; assay type: functional, tissue-based; set-up: unit not given here; conditions: Uterus; method in brief: as §3
[33] = target: T1, Estrogen receptor (Mus musculus); assay: Uterotrophic effect in mice at 10 ug (alpha =0.01); assay type: functional, tissue-based; conditions: Uterus; method in brief: as §3
[34] = target: T1, Estrogen receptor (Mus musculus); assay: Uterotrophic effect in mice at 100 ug (alpha =0.01); assay type: functional, tissue-based; conditions: Uterus; method in brief: as §3
[35] = target: T1, Estrogen receptor (Mus musculus); assay: Uterotrophic effect in mice at 1 ug (alpha =0.01); assay type: functional, tissue-based; conditions: Uterus; method in brief: as §3
[36] = target: T1, Estrogen receptor (Mus musculus); assay: as §5; assay type: functional, tissue-based; conditions: Uterus; method in brief: as §3
[37] = target: T1, Estrogen receptor (Mus musculus); assay: Anti-estrogenic activity in mice at 50 ug; assay type: functional; method in brief: as §1
[38] = target: T1, Estrogen receptor (Mus musculus); assay: Uterotrophic effect in mice at 0.1 ug; assay type: functional, tissue-based; conditions: Uterus; method in brief: as §3
[39] = target: T1, Estrogen receptor (Mus musculus); assay: as §6; assay type: functional, tissue-based; conditions: Uterus; method in brief: as §3
[40] = target: T1, Estrogen receptor (Mus musculus); assay: Anti-estrogenic activity in mice at 0 ug; assay type: functional; method in brief: as §1
[41] = target: T1, Estrogen receptor (Mus musculus); assay: Anti-estrogenic activity in mice at 500 ug; assay type: functional; method in brief: as §1

T1 sequence (O08537 whole entry, looked up): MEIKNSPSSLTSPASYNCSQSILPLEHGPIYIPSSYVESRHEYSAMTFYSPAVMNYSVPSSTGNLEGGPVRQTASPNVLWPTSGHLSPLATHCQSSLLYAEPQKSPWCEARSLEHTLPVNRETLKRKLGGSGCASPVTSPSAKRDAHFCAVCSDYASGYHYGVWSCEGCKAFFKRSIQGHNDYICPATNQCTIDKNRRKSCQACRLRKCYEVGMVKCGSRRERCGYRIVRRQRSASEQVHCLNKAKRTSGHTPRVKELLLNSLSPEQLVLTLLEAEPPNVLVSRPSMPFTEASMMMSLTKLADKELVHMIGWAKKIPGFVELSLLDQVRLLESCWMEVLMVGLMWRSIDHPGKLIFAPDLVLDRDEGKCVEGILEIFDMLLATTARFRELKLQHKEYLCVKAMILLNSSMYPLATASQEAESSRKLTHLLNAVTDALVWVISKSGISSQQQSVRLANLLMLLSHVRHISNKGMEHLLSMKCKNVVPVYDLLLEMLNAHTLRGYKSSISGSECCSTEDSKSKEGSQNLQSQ
T1 sequence (P19785 whole entry, looked up): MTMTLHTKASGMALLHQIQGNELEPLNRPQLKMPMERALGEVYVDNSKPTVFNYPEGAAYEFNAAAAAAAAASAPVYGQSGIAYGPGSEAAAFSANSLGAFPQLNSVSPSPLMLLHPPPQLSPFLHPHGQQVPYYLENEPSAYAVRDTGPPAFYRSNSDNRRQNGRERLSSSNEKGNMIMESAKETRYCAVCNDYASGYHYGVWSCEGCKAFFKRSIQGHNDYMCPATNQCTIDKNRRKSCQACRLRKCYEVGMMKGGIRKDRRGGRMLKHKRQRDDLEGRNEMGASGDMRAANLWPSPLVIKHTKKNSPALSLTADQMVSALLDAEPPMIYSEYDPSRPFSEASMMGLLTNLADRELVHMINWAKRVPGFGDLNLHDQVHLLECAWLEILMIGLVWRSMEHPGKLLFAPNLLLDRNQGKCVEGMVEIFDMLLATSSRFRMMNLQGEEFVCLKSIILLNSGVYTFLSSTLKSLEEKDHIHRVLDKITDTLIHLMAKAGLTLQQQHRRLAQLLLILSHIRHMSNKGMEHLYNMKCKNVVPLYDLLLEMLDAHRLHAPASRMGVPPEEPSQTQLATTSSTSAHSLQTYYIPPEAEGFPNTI

Compound	inhibition [1]	Effect [5]	Effect [6]	Effect [10]	inhibition [12]	Effect [13]	Effect [15]	relative binding affinity (RBA) [23]	Effect [24]	inhibition [29]	Effect [30]	Effect [31]	Effect [32]	further results
Cc1ccc(O)cc1C(C)C(C)c1cc(O)ccc1C (centres undefined)	20%	12.5	17.4	45.4	5%	14.4	40.6	5.2	35.6	35%				Tumors [2]: 25%; Effect [3]: 14.2; Tumors [4]: 56%; No. of tumors [7]: 25; Body weight [8]: 1.5; Tumors [9]: 15%; No. of tumors [11]: 23; Effect [14]: 13.7; Tumors [16]: 29%; Tumors [17]: 4%; No. of tumors [18]: 25; Tumor area [19]: 283; Effect [20]: 11.1; Body weight [21]: 1.1; Tumors [22]: 11%; Tumors [25]: 56%; Tumor area [26]: 245; No. of tumors [27]: 23; Tumors [28]: 4%
CC(c1ccc(O)cc1O)C(C)c1ccc(O)cc1O (centres undefined)	25%	26.2	34.6	50.6		14.4	39.1	2.1	38.7	26%	12.5	15.4	20.3	
CC(c1ccc(O)cc1Cl)C(C)c1ccc(O)cc1Cl (centres undefined)								4.5			11.8	41.6	40.7	
CC(c1cccc(O)c1)C(C)c1cccc(O)c1 (centres undefined)	25%		13.1	43	13%	14.4	39	1	36.5		11.9			Effect [33]: 12.4; Effect [34]: 12.6; Effect [35]: 11.7
CC(c1cc(O)ccc1O)C(C)c1cc(O)ccc1O (centres undefined)								0.01						
CC(c1ccc(O)cc1F)C(C)c1ccc(O)cc1F (centres undefined)								15			11.8	50.2	51.4	
CC(c1ccc(O)cc1Br)C(C)c1ccc(O)cc1Br (centres undefined)								3.4						
CCc1cc(O)ccc1C(C)C(C)c1ccc(O)cc1CC (centres undefined)		47						12			12.5	38.8	45.2	
CC(c1ccc(O)cc1)C(C)c1ccc(O)cc1 (centres undefined)	26%	42.2	34.8	43.3	12%			12		28%				Effect [36]: 22.6; Effect [37]: 38.7; Effect [38]: 17.7; Effect [39]: 28; Effect [40]: 14.4; Effect [41]: 37.8; Effect [20]: 11.8
CC(c1cc(O)ccc1Cl)C(C)c1cc(O)ccc1Cl (centres undefined)	24%	41.8		40.1	21%	14.4	39.3	1.7	37.2	30%				Effect [36]: 13; Effect [39]: 26.5; Effect [20]: 11.1
Cc1cc(O)ccc1C(C)C(C)c1ccc(O)cc1C (centres undefined)								29			11.8			Effect [36]: 36.5; Effect [38]: 29.2; Effect [39]: 39.4
